Assay outcomes as filed in PubChem BioAssay.
Rin1-Abl PPI inh: inhibitors of human Rin1-Abl protein interaction | 360,000 compounds, 0.4% hits | inhibition, % at 7.35 µM | P00519+Q13671 | TR-FRET Rin1/Abl binding, biochemical; in the data active = inhibition above about 5%, passing the limit was not always enough
NadD block: inhibitors of Staphylococcus aureus NadD; 360,000 compounds, 0.78% hits; purified NadD enzyme, colorimetric absorbance read-out; AID 602399; inhibition, % at 20 µM; in the data active = inhibition above about 26%
ABHD5-PLIN5 inh: blocks binding of human ABHD5 to perilipin-5. Split G. princeps luciferase complementation, luminescence, 4 h. 360,000 compounds, 0.78% hits. Q00G26+Q8WTS1. inhibition, % at 4 µM;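 active = inhibition above the mean inhibition across every tested compound plus 3 SD, cut at about 22% in these data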;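 note: 0% = DMSO only wells and the 100% control is not disclosed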
Rpn11 inh: Rpn11 (human) deubiquitinase inhibition | O00487 | human 26S proteasome, Ub4-pepOG fluorescence polarization; 20S core pre-blocked with epoxomicin | inhibition, % at 20 µM | 360,000 compounds, 0.59% hits | AID 588493;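 active = inhibition at 20 µM, scaled to each plate's controls, above about 33%, limit read from the data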
Target sequence (O00487 whole entry, looked up): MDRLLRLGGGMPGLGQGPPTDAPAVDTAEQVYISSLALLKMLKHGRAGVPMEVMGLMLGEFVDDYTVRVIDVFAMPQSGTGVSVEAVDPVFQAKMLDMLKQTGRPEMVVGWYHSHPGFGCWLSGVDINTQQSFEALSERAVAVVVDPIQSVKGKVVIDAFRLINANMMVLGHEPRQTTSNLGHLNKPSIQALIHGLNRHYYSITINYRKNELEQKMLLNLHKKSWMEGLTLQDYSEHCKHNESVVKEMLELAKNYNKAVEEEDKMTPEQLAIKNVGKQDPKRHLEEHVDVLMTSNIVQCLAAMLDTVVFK
XiGFP reactiv: reactivates the inactive X chromosome in mouse fibroblasts; XiGFP mouse fibroblasts, % GFP-positive cells imaging, 3 d; cells co-treated with 5-aza-dC sensitizer; scaled so ellipticine positive control = 100%; AID 743238; activation, % at 7.58 µM; 360,000 compounds, 0.055% hits;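 active = mean normalized replicate activation at least 10% and every replicate at or above 10%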;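 note: 0% = median of on-plate neutral control wells and 100% = ellipticine 6 µM median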
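Assay system – SV40-immortalized XiGFP fibroblast cells, line 68-5-11 · Buffer or medium – DMEM supplemented with 5-aza-dC as sensitizing agent · Dosing – one concentration, pinned · Benchmarks – positive control ellipticine, 6 µM final · Times – 3 days compound exposure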
ABHD5 PLIN5 conf: ABHD5-PLIN5 interaction inhibition, confirmed | shares compounds with ABHD5-PLIN5 inh | biochemical ABHD5-PLIN5 interaction, luminescence | inhibition, % at 4 µM | 2,200 compounds, 67% hits | AID 651612; in the data active = inhibition above about 23%;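 note: 0% = DMSO vehicle wells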
HNF4 counter: HNF4 split-luciferase signal hit, counter-screen | 2,200 compounds, 77% hits | inhibition, % at 4 µM | shares compounds with ABHD5-PLIN5 inh | HNF4 dimerization, luminescence, biochemical;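 active = mean inhibition across replicate wells exceeding the computed hit threshold, cut at about 13% in these data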;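 note: light from luciferase halves that rejoin when HNF4 fusion proteins dimerize; 0% = DMSO only wells and the 100% control is not given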
Active calls of the source: *; . = no result shown. Only some compounds are listed: those with a hit (about 1.9% of all), similar ones and a draw of the others.

SMILES | Rin1-Abl PPI inh | NadD block | ABHD5-PLIN5 inh | Rpn11 inh | XiGFP reactiv | ABHD5 PLIN5 conf | HNF4 counter
C[C@H]1CC=CC[C@@H](c2cccc(Cl)c2)NC(=O)[C@H](C)N(C)C(=O)c2ccccc2O1 (mixture of isomers) | . | . | . | . | 0 | . | .
COCC(C)n1c(-c2ccc3c(c2)NC(=O)CO3)csc1=Nc1ccc(OC(F)F)cc1 (stereo unspecified) | 4 | 1 | -12 | 1 | 0 | . | .
O=C(O)c1cccc(Nc2ccc3nonc3c2[N+](=O)[O-])c1 | -4 | -3 | -5 | -13 | 0 | . | .
C=C1C(=O)C23C(O)C1CCC2C12COC3(O)C(O)C1C(C)(C)CCC2O (stereo unspecified) | 2 | -3 | 96* | -11 | . | 88* | 106*
COc1ccc(-c2ccc3c(=O)cc(-c4ccsc4)oc3c2)cn1 | 2 | -3 | 0 | . | 0 | . | .
C[C@@H](NC(=O)C[C@@H]1CC[C@@H](NS(=O)(=O)c2cccc(F)c2)[C@@H](CO)O1)c1ccccc1 | . | . | . | . | 0 | . | .
CCN(CC)S(=O)(=O)c1ccc(N2CCc3ccccc3C2)nc1 | 1 | -1 | 44* | 1 | 1 | 61* | 72*
Cc1ccc(NC(=O)C2=C(c3ccccc3)S(=O)(=O)CCS2(=O)=O)cc1 | 0 | -1 | 83* | 1 | 0 | 100* | 110*
CS(=O)(=O)N1C2CN(CC3CC3)CC1C2c1ccc(Br)cc1 (stereo unspecified) | . | . | . | . | 0 | . | .
COCCN(CC(=O)NC1CCCCC1)C(=O)/C=C/C(=O)c1ccc(OC)cc1O | 1 | -1 | 62* | -4 | 1 | 102* | 106*
COCCCN1CN(S(=O)(=O)c2ccc(C)cc2C)c2nc3ccccc3nc21 | 1 | -1 | 28* | -1 | 0 | 12 | 15*
CCCC(=O)Nc1ccc2c(c1)OC[C@H](C)N(C(=O)CC1CC1)C[C@@H](C)[C@@H](OC)CN(C)C2=O | . | . | . | . | 0 | . | .
CC(C)(C)c1ccc(/C=C(\C#N)C(=O)NC2CC2)cc1 | 2 | -5 | 28* | 0 | 0 | 47* | 35*
Cc1cc(C=C2C(=O)c3ccccc3C2=O)c(C)n1-c1cccc(C(=O)O)c1 | 1 | 2 | 3 | 13 | 0 | . | .
N=c1n(Cc2ccccc2)c2ccccc2n1CC(O)c1ccco1 (stereo unspecified) | 1 | 0 | 23* | -19 | . | 8 | 15*
Cc1ccccc1Nc1n[nH]c(=S)s1 | -2 | 20 | -8 | 4 | 0 | . | .
Cc1cc(/C=C2\C(=N)N3N=C(C(C)C)SC3=NC2=O)c(C)n1Cc1ccccc1 | 0 | -6 | -2 | 4 | 0 | . | .
Cc1sc2nc(SCC(=O)Nc3c(C)n(C)n(-c4ccccc4)c3=O)n(C)c(=O)c2c1C | -1 | 6 | 24* | 0 | . | 0 | 0
O=C1C(=Cc2ccco2)CCCC1=Cc1ccco1 | 6 | 13 | 39* | . | 0 | 53* | 63*
O=[N+]([O-])c1cc(Cl)ccc1N1CCCC1 | -2 | 7 | -9 | -12 | 1 | . | .
CCCC(=O)NC(c1cccc([N+](=O)[O-])c1)c1ccc2cccnc2c1O (stereo unspecified) | 0 | -3 | 29* | 32 | 3 | 26* | 0
Cc1ccc(/C=C/C(=O)c2cc(Br)ccc2OC(=O)c2ccco2)cc1 | 0 | -4 | 74* | 6 | . | 95* | 74*
O=C1C(Cl)=C(NCCc2ccccc2)C(=O)c2ccccc21 | -7 | 17 | 27* | 4 | 1 | 88* | 104*
O=c1c2c(-c3ccccc3)csc2nc2c3ccccc3c(NCCN3CCOCC3)nn12 | -22 | 24 | 23* | -1 | 0 | 11 | 5
CCCCC1C(=O)N(c2ccccc2)N(c2ccc(O)cc2)C1=O (stereo unspecified) | 3 | 0 | 97* | -3 | 3 | 82* | 100*
